Measurements as given in ChEMBL document CHEMBL1124158, “Importance of the N-terminal domain of the type II angiotensin antagonist sarmesin for receptor blockade” (J Med Chem, 1988).

Experiments:
[1] = species on record: Rattus norvegicus; assay: Negative logarithm of the concentration of compound required to reduce the response of EC50 dose of ANG II to the response to half the EC50 dose; assay type: functional, organism-based; details: read-out: pA2 (converted)
How it was run: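 Rat isolated uterus: defatted horns from diethylstilbestrol-primed virgin Sprague-Dawley rats (150-250 g), halved, 1 g tension, 3-mL bath of 150 mM NaCl, 5.6 mM KCl, 0.18 mM NaHCO₃, 1.4 mM glucose, pH 7.0, oxygenated. Isotonic contractions to human ANG II. pA2 = −log antagonist concentration lowering the EC50-dose response to that of half the EC50 dose.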

[2] = species on record: Rattus norvegicus; assay: Agonistic activity determined by matching the response with an equivalent response to ANG II (human)-evaluated in rat uterus bioassay; assay type: functional
How it was run: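 Uterine horns (defatted) from diethylstilbestrol-primed virgin Sprague-Dawley rats (150-250 g), halved, held under 1 g tension in a 3-mL bath: 150 mM NaCl, 5.6 mM KCl, 0.18 mM NaHCO₃, 1.4 mM glucose, pH 7.0, oxygen-gassed. Isotonic contractions recorded. Agonist activity expressed relative to an equivalent contraction produced by human ANG II.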

Q: For CC[C@H](C)[C@H](NC(=O)[C@@H]1CCCN1C(=O)[C@H](Cc1c[nH]cn1)NC(=O)[C@@H](NC(=O)[C@H](Cc1ccc(O)cc1)NC(=O)[C@@H](NC(=O)[C@H](CCCN=C(N)N)NC(=O)CNC)C(C)C)[C@@H](C)CC)C(=O)O, which Kb [1] is on record?
A: 7.94 nM

Q: And the Activity [2]?
A: <0.01%
